Results on two compounds are retold here after ChEMBL document CHEMBL1156627, “Ring expanded nucleoside analogues inhibit RNA helicase and intracellular human immunodeficiency virus type 1 replication” (J Med Chem, 2008).

Series [1] concerns Human immunodeficiency virus 1. Description: Inhibition of HIV1 replication in human MT4 cells assessed as reduction in reverse transcriptase production at 10 uM. Format: functional, organism-based. An outline of the steps:
(§1)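 MT4 cells (4 × 10^6, RPMI + 10% FBS) infected with 20,000 RT counts of NL4-3 (HeLa-transfection stock); compound added 4 hrs post-infection. Half the medium replaced every 2 days with drug-containing medium; supernatants collected every 2 days up to day 8 and assayed for RT activity (also p24 ELISA). Three independent experiments.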

The target in series [2] is ATP-dependent RNA helicase DDX3X (Homo sapiens) (UniProt O00571). Description: Inhibition of ATP dependent RNA unwinding activity of human RNA helicase DDX3. The method in brief:
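Partially double-stranded RNA: 120-nt T3 transcript from KpnI-cut pBluescript hybridized (95 °C, 20 min) to complementary [α-32P]UTP-labelled T7 transcript from EcoRI-cut vector. Products resolved on 10% polyacrylamide gel, phosphorimaging.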

Series [3] concerns Human immunodeficiency virus 1. Description: Inhibition of HIV1 replication in human MT4 cells assessed as reduction in reverse transcriptase at 25 uM after 8 days by Western blotting. Format: functional, organism-based. An outline of the steps:
as §1
For orientation: Immunoblotting shows a protein as a band on a membrane.

The test system of series [4] is Human immunodeficiency virus 1. Description: Inhibition of HIV1 replication in human MT4 cells assessed as p24 capsid protein level at 25 uM after 8 days by ELISA. Format: functional, organism-based. The method in brief: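 NL4-3 virus stock made by HeLa transfection, titred by RT assay. 4 × 10^6 MT4 cells (RPMI, 10% FBS) infected with 20,000 RT counts; compound added 4 hrs post infection. Half the medium replaced every 2 days with fresh medium holding the same compound level. Supernatants taken every 2 days over 8 days for p24 ELISA. Three repeats.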
On the technique in general: In an ELISA, binding on a coated surface is turned into a signal by an enzyme label.

Series [5] relates to Human immunodeficiency virus 1. Nature of the series: Antiviral activity against HIV1 transfected in human HeLa cells assessed as reduction of p55 viral protein synthesis at 25 uM. Format: functional, organism-based. An outline of the steps:
(§2)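 HeLa cells transfected with 2µg pNL4-3 proviral clone; compound 25 µM added 3 hrs post-transfection. Lysates prepared 24 hrs later; viral proteins detected by Western blotting with anti-HIV-1 patient IgG (hyperimmune patient serum).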

Series [6] relates to Human immunodeficiency virus 1. Nature of the series: Antiviral activity against HIV1 transfected in human HeLa cells assessed as reduction of p24 viral protein synthesis at 25 uM. Format: functional, organism-based. The method in brief: as §2
In series [7] the test system is Human immunodeficiency virus 1. Description: Inhibition of macrophage tropic HIV1 AD8 replication in monocyte-derived macrophages assessed as reduction in reverse transcriptase at 25 uM after 5 days by Western blotting. Format: functional, organism-based. An outline of the steps: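 Monocyte-derived macrophages from elutriated blood monocytes cultured 5–7 days in RPMI-1640 with 10% pooled human AB serum and M-CSF, then infected with 10^5 RT counts of M-tropic HIV-1 AD8 and treated with compound. Supernatants collected every 3 days for RT activity and p24 ELISA; three repeats.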

Series [8] deals with Human immunodeficiency virus 1. Nature of the series: Inhibition of macrophage tropic HIV1 AD8 replication in monocyte-derived macrophages p24 capsid protein level at 25 uM after 5 days by ELISA. Format: functional, organism-based. An outline of the steps: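 Elutriated blood monocytes cultured 5–7 days in RPMI-1640 with 10% pooled human AB serum and M-CSF to give macrophages. Infected on day 5 with 100,000 RT counts of HIV-1 AD8 (stock from HeLa transfection) and treated with compound. Supernatants collected every 3 days for p24 ELISA. Three repeats.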

For a further series, the system named is Mus musculus. Description: Toxicity in BALB/c mouse assessed as tissue necrosis at 0.2 to 200 uM, ip administered […] relative to control. Format: organism-based. To be noted: in vivo, 840 h. The method in brief: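 BALB/c mice, 8–10 weeks old, groups of 4, injected intraperitoneally twice weekly for 4 weeks with boluses calculated to give body distributions of 0.2, 2, 20 and 200 µM. Controls received saline or DMSO. Mice monitored 5 weeks in total, tail-vein blood weekly, then necropsy and multi-organ histology.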

The subject of another series is MT4. Description: Cytotoxicity against human MT4 cells at 1 to 100 uM after 6 days by colorimetric assay relative to control. Type of series: cell-based. To be noted: mt4, 144 h. The method in brief:
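MT4 cells (4 × 10^6 in 2 ml, RPMI + 10% FBS) incubated with 1, 10 or 100 µM compound over 6 days; half the medium replaced every 2 days with fresh drug-containing medium. At each harvest 100 µl suspension incubated 2 hrs with WST-8, absorbance at 450 nm, compared with untreated cells.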

Active and inactive are the calls of the source. The calls are words filed in the database; no cut-off is given here.

ATP-dependent RNA helicase DDX3X (Homo sapiens), sequence (O00571 2-662 limits assumed): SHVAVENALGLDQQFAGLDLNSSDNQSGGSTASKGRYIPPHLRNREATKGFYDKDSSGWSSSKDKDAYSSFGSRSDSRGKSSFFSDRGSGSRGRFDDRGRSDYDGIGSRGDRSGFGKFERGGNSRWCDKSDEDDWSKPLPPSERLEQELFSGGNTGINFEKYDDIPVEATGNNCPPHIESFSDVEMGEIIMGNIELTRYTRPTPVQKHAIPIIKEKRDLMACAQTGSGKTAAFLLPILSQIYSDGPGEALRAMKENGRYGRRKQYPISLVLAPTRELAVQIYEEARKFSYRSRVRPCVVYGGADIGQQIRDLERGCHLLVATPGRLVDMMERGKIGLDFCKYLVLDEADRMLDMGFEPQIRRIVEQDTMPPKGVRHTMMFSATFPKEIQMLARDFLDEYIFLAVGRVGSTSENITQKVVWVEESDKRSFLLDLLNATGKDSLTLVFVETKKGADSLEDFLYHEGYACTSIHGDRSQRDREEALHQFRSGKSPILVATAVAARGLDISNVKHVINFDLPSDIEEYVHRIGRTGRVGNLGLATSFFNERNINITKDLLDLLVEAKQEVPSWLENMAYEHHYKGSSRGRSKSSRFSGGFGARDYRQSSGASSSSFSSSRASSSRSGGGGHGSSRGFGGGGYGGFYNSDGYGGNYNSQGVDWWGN

For `CCCCCCCCCCCCCCCCCCNc1nc(=O)c2c(ncn2[C@@H]2C[C@@H](O)[C@H](CO)O2)c(=O)[nH]1`, the outcome in series [1], in series [2], in series [3], in series [4], in series [5] and in series [6] was Active. Besides, the result in series [7] and in series [8] was Active. Further, the Activity result in the series on Mus musculus and in the series with MT4 was “Non-toxic” in each case.

In the case of `CCCCCCCCCCCCCCCCCCNc1nc(=O)c2ncn([C@@H]3O[C@H](CO)[C@@H](O)[C@H]3O)c2c(=O)[nH]1`, the result in [1], in series [2], in series [3], in series [4], in [5] and in series [6] was Active. In addition, the outcome in series [7] and in series [8] was Active. The Activity result with Mus musculus and in the series on MT4 was “Non-toxic” each time.
